In data set [1] the test system is Mycobacterium tuberculosis. In words: Antitubercular activity against Mycobacterium tuberculosis H37Rv ATCC 27294 assessed as growth inhibition after 16 to 24 hrs by microplate-Alamar Blue assay. Type of data set: functional. In a few lines:
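MIC against M. tuberculosis H37Rv (ATCC 27294), actively replicating, by microplate Alamar Blue assay.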
In general terms: Resazurin is reduced to fluorescent resorufin, in cell work by metabolically active cells.

Data set [2] concerns Mycobacterium tuberculosis. Nature of the data set: Antitubercular activity against recombinant Mycobacterium tuberculosis H37Rv ATCC 27294 expressing Vibrio harveyii luciferase gene with acetamidase promoter assessed as reduction of metabolic recovery after 10 days by low-oxygen recovery assay. Type of data set: functional. The following applies: H37Rv ATCC 27294, 240 h. In a few lines:
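Low oxygen recovery assay on H37Rv (ATCC 27294), used as an in vitro model of nonreplicating persistent M. tuberculosis. Each MIC is a single measurement.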

For data set [3], the system named is Mycobacterium tuberculosis. Nature of the data set: Ratio of MIC for Mycobacterium tuberculosis H37Rv ATCC 27294 expressing Vibrio harveyii luciferase gene with acetamidase promoter by low-oxygen recovery assay to MIC for Mycobacterium tuberculosis H37Rv ATCC 27294 by microplate-Alamar Blue assay. Format: functional.
The test system of the next data set is Vero. Nature of the data set: Cytotoxicity against African green monkey Vero cells assessed as cell viability after 72 hrs by MTS assay. The conditions noted are these: Chlorocebus sabaeus. Type of data set: cell-based. The essentials: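 Value reported as an IC50 against Vero cells.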
A short description of data set [4]: Selectivity index, ratio of IC50 for African green monkey Vero cells to MIC for Mycobacterium tuberculosis H37Rv ATCC 27294. Type of data set: toxicity, cell-based. The following applies: read-out: Selectivity Index. The essentials: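 Selectivity index calculated as the Vero cell cytotoxicity IC50 divided by the MABA MIC against H37Rv. Cytotoxicity was measured on Vero cells.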

Converted amounts (≈) assume the structure as drawn. Bounds are passed on as bounds.

Usually MIC stands for the least concentration at which growth counts as inhibited. Usually IC50 stands for the concentration at which inhibition is half-maximal.

Consider `Cc1ccc(Nc2nc(C)cs2)cc1`, for which the MIC in data set [1] was greater than 128 µM.

As to `COc1ccc(-c2csc(Nc3ccc(C)cc3)n2)cc1`, the MIC stood at 31.8 µM in data set [2] and 13 µM (≈ 3.85 µg/mL) in data set [1]. Besides, the Ratio in data set [3] was 2. The IC50 in the data set with Vero is greater than 128 µM.

With `Clc1cc(Cl)cc(Nc2nc(-c3ccccc3)c(Cc3ccccc3)s2)c1`, in data set [1], the minimal inhibitory concentration (MIC) was 20 µM (≈ 8.23 µg/mL). In the data set on Vero, the IC50 is 82.7 µM.

Take `Fc1ccc(C(F)(F)F)cc1-c1csc(N(Cc2ccccc2)c2cc(Cl)cc(Cl)c2)n1`: the MIC in data set [1] is greater than 128 µM.

`Clc1cc(Cl)cc(Nc2nc3c(s2)Cc2ccccc2-3)c1`: the MIC in data set [1] was greater than 128 µM.

As to `Fc1ccc(Nc2nc3c(s2)Cc2ccccc2-3)cc1`, the MIC in data set [1] is greater than 128 µM.

Take `Clc1cc(Cl)cc(Nc2nc3c(s2)-c2ccccc2C3)c1`: in data set [1], the MIC is greater than 128 µM.

Regarding `Clc1cc(Cl)cc(Nc2nc3c(s2)CCc2ccccc2-3)c1`, the minimal inhibitory concentration (MIC) in data set [1] is 43.3 µM (≈ 15 µg/mL).

For the molecule `Fc1ccc(C(F)(F)F)cc1-c1csc(NC2CCCCC2)n1`, the MIC in data set [1] came to 30.3 µM (≈ 10.4 µg/mL).

With `Cc1ccc(Nc2ncc(-c3ccccc3)s2)cc1`, the MIC in data set [1] is greater than 128 µM.

For `CN(C)c1nc(-c2cc(C(F)(F)F)ccc2F)cs1`, the MIC in data set [1] was greater than 128 µM.

Regarding `Fc1ccc(C(F)(F)F)cc1-c1csc(N2CCCCC2)n1`, the MIC in data set [1] is 56.5 µM (≈ 18.7 µg/mL).

As for `CC(=O)N1CCN(c2nc(-c3cc(C(F)(F)F)ccc3F)cs2)CC1`, in data set [1], the MIC stood at 118 µM (≈ 44 µg/mL).

As to `Cc1ccc2c(ccn2-c2nc(-c3cc(C(F)(F)F)ccc3F)cs2)c1`, in data set [1], the MIC was greater than 128 µM.

Take `Cc1ccc(C(=O)Nc2nc(-c3cc(C(F)(F)F)ccc3F)cs2)cc1`: the MIC in data set [1] is greater than 128 µM.

On to `Cc1ccc(CNc2nc(-c3cc(C(F)(F)F)ccc3F)cs2)cc1`, for which the MIC in data set [1] was greater than 128 µM.

As for `Fc1ccc(C(F)(F)F)cc1-c1csc(Nc2ccncc2)n1`, the minimal inhibitory concentration (MIC) in data set [1] is greater than 128 µM.

Take `Cc1ccc(Nc2nc(-c3cc(C(F)(F)F)ccc3F)cs2)cc1`: in data set [4], the selectivity ratio worked out at 3.4. Besides, in data set [1], the minimal inhibitory concentration (MIC) worked out at 27.5 µM (≈ 9.69 µg/mL). The concentration for half-maximal inhibition (IC50) in the data set on Vero came to 92.4 µM.

`Cc1ccc(N(C)c2nc(-c3cc(C(F)(F)F)ccc3F)cs2)cc1`: the MIC in data set [1] is 31.7 µM (≈ 11.6 µg/mL). Moreover, the half-maximal inhibitory concentration (IC50) in the data set with Vero is greater than 128 µM.

Consider `Cc1cccc(Nc2nc(-c3cc(C(F)(F)F)ccc3F)cs2)c1`, for which the minimal inhibitory concentration (MIC) in data set [1] came out at 29.8 µM (≈ 10.5 µg/mL).

`Cc1ccccc1Nc1nc(-c2cc(C(F)(F)F)ccc2F)cs1`: the minimum inhibitory concentration (MIC) in data set [1] came to 35.1 µM (≈ 12.4 µg/mL).

Consider `Fc1ccc(C(F)(F)F)cc1-c1csc(Nc2ccc(Cl)cc2)n1`, for which the MIC came to 31.5 µM in data set [2] and 19.2 µM (≈ 7.16 µg/mL) in data set [1]. Further, the selectivity ratio in data set [4] was 2.4. Further, in data set [3], the Ratio is recorded as 2. Moreover, in the data set on Vero, the IC50 was found to be 46.6 µM.

In the case of `Fc1ccc(C(F)(F)F)cc1-c1csc(Nc2cccc(Cl)c2)n1`, in data set [1], the MIC came out at 30.1 µM (≈ 11.2 µg/mL).

As to `Fc1ccc(C(F)(F)F)cc1-c1csc(Nc2ccccc2Cl)n1`, the MIC in data set [1] was greater than 128 µM.

In the case of `Fc1ccc(C(F)(F)F)cc1-c1csc(Nc2ccc(Cl)cc2Cl)n1`, in data set [1], the MIC was greater than 128 µM.

On to `Fc1ccc(C(F)(F)F)cc1-c1csc(Nc2cc(Cl)cc(Cl)c2)n1`, for which the MIC came out at 15.2 µM in data set [2] and 15 µM (≈ 6.11 µg/mL) in data set [1]. Besides, in data set [4], the selectivity ratio came out at 3.3. The 50% inhibitory concentration (IC50) with Vero was found to be 50 µM.

Take `Cc1cc(C)cc(Nc2nc(-c3cc(C(F)(F)F)ccc3F)cs2)c1`: the MIC in data set [1] amounted to 30.1 µM (≈ 11 µg/mL).

Consider `Cc1ccc(Nc2nc(-c3cc(C(F)(F)F)ccc3F)cs2)c(Cl)c1`, for which the MIC in data set [1] was greater than 128 µM.

As to `Fc1ccc(Nc2nc(-c3cc(C(F)(F)F)ccc3F)cs2)cc1`, the MIC in data set [1] was determined as 59.5 µM (≈ 21.2 µg/mL).

In the case of `Cc1ccc(Nc2nc(-c3cc(C(F)(F)F)ccc3F)cs2)c(C)c1`, the MIC in data set [1] was 30.8 µM (≈ 11.3 µg/mL).

As to `CCN(c1cc(Cl)cc(Cl)c1)c1nc(-c2cc(C(F)(F)F)ccc2F)cs1`, the MIC in data set [1] was greater than 128 µM.

Consider `COc1ccc(-c2csc(Nc3cc(Cl)cc(Cl)c3)n2)cc1`, for which, in data set [1], the MIC came out at 15.6 µM (≈ 5.48 µg/mL).

As to `Cc1ccc(Nc2nc(-c3ccc(C(F)(F)F)cc3)cs2)cc1`, the minimal inhibitory concentration (MIC) in data set [1] is greater than 128 µM.

For `Cc1ccc(Nc2nc(-c3ccc(Cl)cc3)cs2)cc1`, the MIC in data set [1] is greater than 128 µM.

For the molecule `Cc1ccc(Nc2nc(-c3ccccc3Cl)cs2)cc1`, the MIC in data set [1] is greater than 128 µM.

Consider `Cc1ccc(Nc2nc(-c3ccc(C)cc3)cs2)cc1`, for which the MIC in data set [1] was greater than 128 µM.

With `Cc1ccc(Nc2nc(-c3ccccc3)cs2)cc1`, the MIC in data set [1] was determined as 63.8 µM (≈ 17 µg/mL).

As to `Cc1ccc(Nc2nc(-c3ccc(O)cc3)cs2)cc1`, in data set [1], the MIC is greater than 128 µM.

Consider `Clc1cc(Cl)cc(Nc2nc(-c3ccccc3)cs2)c1`, for which, in data set [1], the MIC was 28.6 µM (≈ 9.19 µg/mL).

Regarding `Cc1sc(Nc2cc(Cl)cc(Cl)c2)nc1-c1ccccc1`, the MIC in data set [1] amounted to 28.9 µM (≈ 9.69 µg/mL).

For the molecule `Clc1cc(Cl)cc(Nc2nc(-c3ccccc3)c(-c3ccccc3)s2)c1`, in data set [1], the MIC is greater than 128 µM.

Consider `NNC(=O)c1ccncc1` [ISONIAZID], for which the MIC in data set [1] was determined as 0.4 µM (≈ 0.0549 µg/mL).

For the molecule `O=[N+]([O-])c1cn2c(n1)OC[C@@H](OCc1ccc(OC(F)(F)F)cc1)C2` [PRETOMANID], the MIC in data set [1] was 0.8 µM (≈ 0.287 µg/mL).

Turning to `CO[C@H]1/C=C/O[C@@]2(C)Oc3c(C)c(O)c4c(O)c(c(/C=N/N5CCN(C)CC5)c(O)c4c3C2=O)NC(=O)/C(C)=C\C=C\[C@H](C)[C@H](O)[C@@H](C)[C@@H](O)[C@@H](C)[C@H](OC(C)=O)[C@@H]1C` [RIFAMPIN], the MIC in data set [1] came out at 0.1 µM (≈ 0.0823 µg/mL).

For the molecule `CN[C@@H]1[C@H](O[C@H]2[C@H](O[C@H]3[C@H](O)[C@@H](O)[C@H](N=C(N)N)[C@@H](O)[C@@H]3N=C(N)N)O[C@@H](C)[C@]2(O)C=O)O[C@@H](CO)[C@H](O)[C@H]1O` [STREPTOMYCIN], in data set [1], the MIC came out at 0.3 µM (≈ 0.174 µg/mL).

The record behind these values is ChEMBL document CHEMBL3102705, “Design, synthesis and investigation on the structure-activity relationships of N-substituted 2-aminothiazole derivatives as antitubercular agents” (Eur J Med Chem, 2014).
